Reference: ChEMBL document CHEMBL1138564, “Microwave-induced synthesis and anti-microbial activities of 7,10,11,12-tetrahydrobenzo[c]acridin-8(9H)-one derivatives” (2009)
Converted amounts (≈) assume the structure as drawn. The source made the active and inactive calls. No cut-off for these calls is given here.

Tests used:
[1] = test system: Trichoderma viride; assay: Antimicrobial activity against Trichoderma viride NCIM 1195 at 500 ug/disk after 72 hrs by disk diffusion method; type: functional; settings: NCIM 1195, 72 h, read-out: DIZ
How it was run: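 Fungal disc diffusion. 100 µl of suspension at 10⁶ CFU/ml was spread on Sabouraud's dextrose agar. Discs carrying test compound in DMSO were applied, with a DMSO-only disc as negative control. Plates were incubated at 27 °C for 72 h, and the zone of inhibition diameter was measured.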

[2] = test system: Rhodotorula mucilaginosa; assay: Antimicrobial activity against Rhodotorula rubra NCIM 3174 after 72 hrs by serial dilution method; type: functional; settings: NCIM 3174, 72 h
How it was run: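 MIC by broth dilution in Sabouraud's dextrose broth, run only on fungi found sensitive in the disc assay. Twofold serial dilutions were made in 1 ml broth per tube, covering 3.9 to 1000. Inoculated tubes were incubated at 27 °C for 72 h.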

[3] = test system: Aspergillus niger; assay: Antimicrobial activity against Aspergillus niger NCIM 1196 at 500 ug/disk after 72 hrs by disk diffusion method
[4] = test system: Bacillus subtilis; assay: Antimicrobial activity against Bacillus subtilis NCIM 2063 at 500 ug/disk after 24 hrs by disk diffusion method; type: functional; settings: NCIM 2063, 24 h, read-out: DIZ
How it was run: (§1)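 Disc diffusion on Mueller–Hinton agar. 100 µl of bacterial suspension at 10⁸ CFU/ml is spread on the plate. Discs carry test compounds at two loadings, dissolved in DMSO; DMSO alone serves as negative control. Ofloxacin disc is the positive reference. Plates are incubated at 37 °C for 24 h, and the inhibition zone diameter is measured.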

[5] = test system: Bacillus subtilis; assay: Antimicrobial activity against Bacillus subtilis NCIM 2063 at 1000 ug/disk after 24 hrs by disk diffusion method; type: functional; settings: NCIM 2063, 24 h, read-out: DIZ; how it was run: as §1
[6] = test system: Lipomyces lipofer; assay: Antimicrobial activity against Lipomyces lipofer NCIM 3252 at 1000 ug/disk after 72 hrs by disk diffusion method; type: functional
How it was run: (§2)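 Disc diffusion on Sabouraud's dextrose agar. 100 µl of fungal suspension at 10⁶ CFU/ml is spread on the plate. Discs carry test compounds at two loadings in DMSO; DMSO alone is the negative control. Clotrimazole disc is the positive reference. Plates are incubated at 27 °C for 72 h, and the zone of inhibition diameter is measured.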

[7] = test system: Proteus vulgaris; assay: Antimicrobial activity against Proteus vulgaris NCIM 2027 at 500 ug/disk after 24 hrs by disk diffusion method; type: functional; how it was run: as §1
[8] = test system: Staphylococcus; assay: Antimicrobial activity against Staphylococcus albus NCIM 2178 at 1000 ug/disk after 24 hrs by disk diffusion method; type: functional
How it was run: (§3)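 Disc diffusion. 100 µl of bacterial suspension at 10⁸ CFU/ml was spread on Mueller–Hinton agar. Discs loaded with test compound dissolved in DMSO were placed on the lawn, with a DMSO-only disc as negative control. Plates were incubated at 37 °C for 24 h, and the inhibition zone diameter was measured.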

[9] = test system: Lipomyces lipofer; assay: Antimicrobial activity against Lipomyces lipofer NCIM 3252 at 500 ug/disk after 72 hrs by disk diffusion method; type: functional; how it was run: as §2
[10] = test system: Proteus vulgaris; assay: Antimicrobial activity against Proteus vulgaris NCIM 2027 at 1000 ug/disk after 24 hrs by disk diffusion method; type: functional; how it was run: as §1
[11] = test system: Aspergillus parasiticus; assay: Antimicrobial activity against Aspergillus parasiticus NCIM 904 at 500 ug/disk after 72 hrs by disk diffusion method; type: functional; settings: NCIM 904, 72 h, read-out: DIZ; how it was run: as §2
[12] = test system: Aspergillus fumigatus; assay: Antimicrobial activity against Aspergillus fumigatus NCIM 902 at 500 ug/disk after 72 hrs by disk diffusion method; type: functional; how it was run: as §2
[13] = test system: Klebsiella aerogenes; assay: Antimicrobial activity against Klebsiella aerogenes NCIM 2239 at 500 ug/disk after 24 hrs by disk diffusion method; type: functional; how it was run: as §1
[14] = test system: Aspergillus flavus; assay: Antimicrobial activity against Aspergillus flavus NCIM 902 at 500 ug/disk after 72 hrs by disk diffusion method; type: functional; settings: NCIM 902, 72 h, read-out: DIZ; how it was run: as §2
[15] = test system: Escherichia coli; assay: Antimicrobial activity against Escherichia coli NCIM 2065 at 1000 ug/disk after 24 hrs by disk diffusion method; type: functional; settings: NCIM 2065, 24 h, read-out: DIZ; how it was run: as §1
[16] = test system: Klebsiella aerogenes; assay: Antimicrobial activity against Klebsiella aerogenes NCIM 2239 at 1000 ug/disk after 24 hrs by disk diffusion method; type: functional; how it was run: as §1
[17] = test system: Salmonella typhimurium; assay: Antimicrobial activity against Salmonella Typhimurium NCIM 2501 at 500 ug/disk after 24 hrs by disk diffusion method; type: functional; settings: Salmonella enterica subsp. enterica serovar Typhimurium; how it was run: as §3
[18] = test system: Aspergillus flavus; assay: Antimicrobial activity against Aspergillus flavus NCIM 902 after 72 hrs by serial dilution method; type: functional; settings: NCIM 535, 72 h, in the assay text read “NCIM 535” for “NCIM 902”
How it was run: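 MIC by broth dilution in Sabouraud's dextrose broth, only for fungi sensitive in disc diffusion. Two-fold serial dilutions of compounds are made in 1 ml broth per tube, range 3.9 to 1000. Inoculated tubes are incubated at 27 °C for 72 h.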

[19] = test system: Escherichia coli; assay: Antimicrobial activity against Escherichia coli NCIM 2065 at 500 ug/disk after 24 hrs by disk diffusion method; type: functional; settings: NCIM 2065, 24 h, read-out: DIZ; how it was run: as §1
[20] = test system: Staphylococcus; assay: Antimicrobial activity against Staphylococcus albus NCIM 2178 at 500 ug/disk after 24 hrs by disk diffusion method; type: functional; how it was run: as §3
[21] = test system: Penicillium chrysogenum; assay: Antimicrobial activity against Penicillium chrysogenum NCIM 707 at 1000 ug/disk after 72 hrs by disk diffusion method; type: functional; how it was run: as §2
[22] = test system: Bacillus cereus; assay: Antimicrobial activity against Bacillus cereus NCIM 2155 at 1000 ug/disk after 24 hrs by disk diffusion method; type: functional; settings: NCIM 2155, 24 h, read-out: DIZ; how it was run: as §1

With `O=C1CCCC2=C1C(c1ccccc1)c1ccc3ccccc3c1N2` (configuration not stated) the zone of inhibition at 500 µg/disc [1] was 11 mm, the MIC [2] was 31.2 µg/mL (≈ 95.9 µM) and the “diameter of the inhibition zone (DIZ)” value [3] was “inactive”. The zone of inhibition at 500 µg/disc [4] was 8 mm, the zone of inhibition at 1000 µg/disc [5] was 10 mm and the “diameter of the inhibition zone (DIZ)” value [6] was “inactive”. The “diameter of the inhibition zone (DIZ)” value [7] was “inactive”, the “diameter of the inhibition zone (DIZ)” value [8] was “inactive” and the “diameter of the inhibition zone (DIZ)” value [9] was “inactive”. For the same compound, the “diameter of the inhibition zone (DIZ)” value [10] was “inactive”, the zone of inhibition at 500 µg/disc [11] was 7 mm and the “diameter of the inhibition zone (DIZ)” value [12] was “inactive”. For the same compound, the “diameter of the inhibition zone (DIZ)” value [13] was “inactive”, the zone of inhibition at 500 µg/disc [14] was 9 mm and the zone of inhibition at 1000 µg/disc [15] was 9 mm. For the same compound, the “diameter of the inhibition zone (DIZ)” value [16] was “inactive”, the “diameter of the inhibition zone (DIZ)” value [17] was “inactive” and the MIC [18] was 62.5 µg/mL (≈ 192 µM). For the same compound, the zone of inhibition at 500 µg/disc [19] was 8 mm, the “diameter of the inhibition zone (DIZ)” value [20] was “inactive” and the “diameter of the inhibition zone (DIZ)” value [21] was “inactive”. For the same compound, the zone of inhibition at 1000 µg/disc [22] was 9 mm.
